MsrA inhibitor – bovine MsrA enzyme inhibitors, primary screen, biochemical, absorbance, HTS. 360,000 tested, 0.75% active. purified bovine MsrA, absorbance read-out. AID 651718, 2012. Methionine sulfoxide reductase A (Bos taurus). inhibition, % at 15.5 µM; in the data active = inhibition above about 4.5%
ARFGAP1 inhibitor – inhibitors of rat ARFGAP1 GAP activity, primary screen, biochemical, fluorescence polarization, GDP tracer. ADP-ribosylation factor GTPase-activating protein 1 (Rattus norvegicus), Q62848. Arfgap1-stimulated ARF1 GTP hydrolysis, GDP FP detection. inhibition, % at 16.5 µM. 360,000 tested, 0.26% active. AID 651572, 2012;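 active = inhibition above a per-plate limit, mean inhibition of low control wells plus 3 SD, cut at about 25% in these data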
Target sequence (Q62848 1-136 limits assumed): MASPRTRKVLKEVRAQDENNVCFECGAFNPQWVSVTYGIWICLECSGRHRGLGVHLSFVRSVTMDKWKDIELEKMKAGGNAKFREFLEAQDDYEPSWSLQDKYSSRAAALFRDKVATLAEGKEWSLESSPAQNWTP
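system = rat Arfgap1 catalytic domain, aa 1-136 | technique = FP, GDP Alexa 633 tracer displaced from anti-GDP antibody, 620/688 nm | compound = one concentration, 16.5 µM, DMSO 1.26% | medium = HEPES-based buffer, pH 7.5 | timing = compound-enzyme preincubation 20 min, reaction 120 min, detection 60 min, 25 °C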
NR1D1 modulator – modulators of Rev-erb alpha DNA binding, primary screen, biochemical, FITC-DNA, fluorescence polarization, uHTS. Nuclear receptor subfamily 1 group D member 1 (Homo sapiens), P20393. Rev-erbα–FITC-DNA binding, 90 min. activity, % at 10 µM. 370,000 tested, 0.79% active. AID 1259318, 2017;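 active = activity above about 14%, limit read from the data; passing the limit was not always enough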
HGIII-sPLA2 inh – human group III sPLA2 inhibitors, primary screen, biochemical, QFRET, BODIPY PC-A2 liposome substrate; Group 3 secretory phospholipase A2 (Homo sapiens), Q9NZ20; QFRET BODIPY PC-A2 liposome hydrolysis, fluorescence; inhibition, % at 12.2 µM; 370,000 tested, 0.56% active;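 active = inhibition above mean plus 3 SD of compounds lying within the high and low control bounds, cut at about 19% in these data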
MsrA act – bovine MsrA enzyme activators, primary screen, biochemical, absorbance, HTS; 360,000 tested, 0.3% active; activation, % at 10.6 µM; purified bovine MsrA, absorbance read-out; AID 602163, 2012; Methionine sulfoxide reductase A (Bos taurus); in the data active = activation above about 7.5%
ASAP1 GAP inh – inhibitors of human ASAP1 ArfGAP activity, primary screen, biochemical, fluorescence polarization | ASAP1-stimulated ARF1 GTP hydrolysis, GDP FP detection | inhibition, % at 16.5 µM | 360,000 tested, 0.19% active; in the data active = inhibition above about 25%
Target sequence (Q9ULH1 325-724 limits assumed): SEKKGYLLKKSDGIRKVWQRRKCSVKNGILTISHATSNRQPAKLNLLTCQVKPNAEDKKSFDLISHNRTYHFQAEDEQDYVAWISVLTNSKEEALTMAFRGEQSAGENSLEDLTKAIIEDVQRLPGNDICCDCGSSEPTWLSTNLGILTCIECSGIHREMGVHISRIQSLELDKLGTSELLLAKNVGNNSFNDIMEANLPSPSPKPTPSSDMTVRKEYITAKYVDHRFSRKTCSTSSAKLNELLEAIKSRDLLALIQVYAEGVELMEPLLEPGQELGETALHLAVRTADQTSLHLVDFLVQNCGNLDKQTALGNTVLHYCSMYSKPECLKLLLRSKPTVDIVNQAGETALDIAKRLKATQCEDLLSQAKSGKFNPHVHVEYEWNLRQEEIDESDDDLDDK
hGIII sPLA2 conf – human group III sPLA2 inhibitors, confirmation, biochemical, QFRET, triplicate. recombinant hGIII-sPLA2, BODIPY PC-A2 QFRET fluorescence. 2,000 tested, 34% active. shares compounds with HGIII-sPLA2 inh. inhibition, % at 12.2 µM;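 active = mean inhibition across triplicates above the hit cutoff set in the earlier primary screen, cut at about 19% in these data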
BODIPY interf – 535nm fluorescence optical interference, confirmation, artefact control for HGIII-sPLA2 inhibitor project, biochemical, QFRET. shares compounds with HGIII-sPLA2 inh. BODIPY FL product fluorescence interference. inhibition, % at 12.2 µM. 2,000 tested, 8.5% active. AID 743282, 2014;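 active = average inhibition above the solvent-only control mean plus 3 SD, cut at about 6% in these data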
535nm interf DR – 535nm fluorescence optical interference, dose response, artefact control for HGIII-sPLA2 inhibitor project, biochemical, QFRET. shares compounds with HGIII-sPLA2 inh. BODIPY FL product fluorescence interference, cell-free. IC50, µM. 240 tested, under 10 active. AID 743455, 2014;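 active = IC50 at or below 10 µM; inactive = IC50 above 10 µM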
Each line names hits and unclear results; the compound was inactive in the other large screens (follow-up assays come after a bar, where shown). Sampled rows, rich in hits. Any-hit rate of the full collection: about 2.7%.

CC(C)(Oc1ccc(Cl)cc1)C(=O)NC1CC1	HGIII-sPLA2 inh 21 | hGIII sPLA2 conf inactive | BODIPY interf inactive
O=c1c2c3c(sc2nc(N2CCNCC2)n1CCc1ccccc1)CCCCC3	HGIII-sPLA2 inh 20 | hGIII sPLA2 conf inactive | BODIPY interf inactive
COc1ccc(CCC(=O)NNC(=S)Nc2cccc(C(C)=O)c2)cc1	HGIII-sPLA2 inh 20 | hGIII sPLA2 conf 28 | BODIPY interf inactive | 535nm interf DR inactive
CCN=c1scc(-c2ccco2)n1/N=C/c1ccc(O)cc1	none
CNC(=S)NNC(=O)c1c(C)nc2cc(C)ccn12	HGIII-sPLA2 inh 19 | hGIII sPLA2 conf inactive | BODIPY interf inactive
Fc1ccccc1Nc1n[nH]c(=S)s1	none
O=C(NNC(=S)Nc1ccccc1)NNC(=S)Nc1ccccc1	HGIII-sPLA2 inh 34 | hGIII sPLA2 conf 29 | BODIPY interf inactive | 535nm interf DR inactive
CC(=O)N[C@H]1C[C@@H]2O[C@H](CO)CC[C@@H]2O[C@@H]1CCc1ccc(-c2ccc(F)cc2)cc1	none (no result: MsrA inhibitor, ARFGAP1 inhibitor, MsrA act, ASAP1 GAP inh)
CCCCCCCCNC(=S)NCCN1CCCCC1	HGIII-sPLA2 inh 23.1 | hGIII sPLA2 conf 21.4 | BODIPY interf inactive
Cc1cc(NC(=O)c2cc(-c3ccc(O)cc3)on2)no1	none
CCN=c1scc(C)n1/N=C/c1cc(Br)c(O)c(Br)c1	HGIII-sPLA2 inh 22 | hGIII sPLA2 conf 21 | BODIPY interf inactive
CCCCCCCCNS(=O)(=O)/C=C/c1ccccc1CNC(=O)OC(C)(C)C	none (no result: MsrA inhibitor, ARFGAP1 inhibitor, MsrA act, ASAP1 GAP inh)
COc1ccc(CN2C[C@@H](CO)O[C@@H](n3cnc4c(N5CCOCC5)ncnc43)C2)cc1	HGIII-sPLA2 inh 20.0 | hGIII sPLA2 conf inactive | BODIPY interf inactive
COc1ccc(CNC(=O)C[C@@H]2C=C[C@@H](NS(=O)(=O)c3cccc(OC)c3)[C@@H](CO)O2)cc1	none (no result: MsrA act)
Cc1ccccc1OCCCN1C(=O)C(=O)c2cccc(C)c21	HGIII-sPLA2 inh 28 | hGIII sPLA2 conf 38 | BODIPY interf inactive | 535nm interf DR inactive
CCCc1ccc2ccc3ccccc3c2n1	none
O=C1CCC2(CCCCC2)N1CCCO	none (no result: MsrA inhibitor, ARFGAP1 inhibitor, MsrA act, ASAP1 GAP inh)
O=c1c2ccccc2nc(/C=C/c2ccc(O)cc2)n1CCc1ccccc1	none
COC(=O)[C@]12CCCCC=C1N(Cc1ccccc1)C(=O)[C@H](CC(=O)N1CCC(c3ccccc3)CC1)C2	none
O=[N+]([O-])c1cc(Cl)cc(/C=N/NC(=S)Nc2ccc(S(=O)(=O)N3CCOCC3)cc2)c1O	HGIII-sPLA2 inh 69 | hGIII sPLA2 conf 70 | BODIPY interf 19
CC(=O)C[C@H]1SC[C@@H](C(C)C)N1S(=O)(=O)c1ccc(C)cc1	none (no result: MsrA act)
CS(=O)(=O)/C(C#N)=C/c1cccn1S(=O)(=O)c1cccc2ccccc12	none
CC(=O)c1ccc(NCCCN2CCC(C(O)(c3ccccc3)c3ccccc3)CC2)cc1	none (no result: MsrA inhibitor, ARFGAP1 inhibitor, MsrA act, ASAP1 GAP inh)
COc1ccccc1N1CCN(CCN2C(=O)CC3(CCCC3)CC2=O)CC1	HGIII-sPLA2 inh 20 | hGIII sPLA2 conf inactive | BODIPY interf inactive
CC(C1CC1)N(Cc1ccccc1)C(=S)Nc1cccc(C(F)(F)F)c1 (stereo not drawn)	HGIII-sPLA2 inh 21 | hGIII sPLA2 conf inactive | BODIPY interf inactive
C=C1CC(COc2ccc3c(C)c(Cl)c(=O)oc3c2)(c2ccccc2)OC1=O (stereo not drawn)	none
CN(C(=O)C1CCN(c2cncnc2)CC1)C1CCCCC1	none (no result: MsrA inhibitor, ARFGAP1 inhibitor, MsrA act, ASAP1 GAP inh)
Cc1ccccc1-n1nc(C(=O)c2cccs2)cc(-c2nc3ccccc3[nH]2)c1=N	HGIII-sPLA2 inh 23 | hGIII sPLA2 conf inactive | BODIPY interf 7.4
CCOC(=O)c1c(CSC(=N)N)n(-c2ccc(C)cc2)c2cc(Br)c(OC(C)=O)cc12	HGIII-sPLA2 inh 26 | hGIII sPLA2 conf inactive | BODIPY interf inactive
Cc1nn(CCC(=O)NNC(=O)Nc2ccccc2F)c(C)c1[N+](=O)[O-]	none (no result: MsrA inhibitor, ARFGAP1 inhibitor, MsrA act, ASAP1 GAP inh)
CCCCN(C)S(=O)(=O)c1c(C)[nH]c(=O)[nH]c1=O	HGIII-sPLA2 inh 19 | hGIII sPLA2 conf inactive | BODIPY interf inactive
NC(=O)C1CC(=O)N(c2ccc(OCc3ccc(Cl)c(Cl)c3)cc2)C1 (stereo not drawn)	HGIII-sPLA2 inh 21 | hGIII sPLA2 conf inactive | BODIPY interf inactive
CCCCNC(=O)CCn1c(=O)c2ccccc2n(CC(=O)NCCc2ccc(OC)c(OC)c2)c1=O	HGIII-sPLA2 inh 21 | hGIII sPLA2 conf inactive | BODIPY interf inactive
CCn1ncc(Br)c1C(=O)NC(C)c1ccccc1 (stereo not drawn)	none
CC1(C)CC(=O)c2sc(NS(=O)(=O)c3ccccc3)nc2C1	none
CC1CCN(CC(=O)Nc2cc(C(F)(F)F)ccc2Cl)CC1	HGIII-sPLA2 inh 21 | hGIII sPLA2 conf inactive | BODIPY interf inactive
O=C(OCc1cn(Cc2ccc(F)c(F)c2)nn1)N1CCOCC1	HGIII-sPLA2 inh 19 (no result: MsrA inhibitor, ARFGAP1 inhibitor, MsrA act, ASAP1 GAP inh) | hGIII sPLA2 conf inactive | BODIPY interf inactive
O=c1oc(-c2cccc(C(F)(F)F)c2)nn1-c1ccc(C(F)(F)F)cn1	HGIII-sPLA2 inh 21 | hGIII sPLA2 conf 42 | BODIPY interf 25
Cc1ccc(S(=O)(=O)N2c3ccccc3OC(C(=O)OC(C)(C)C)(C(=O)OC(C)(C)C)C2CC(=O)c2ccccc2)cc1 (stereo not drawn)	none (no result: MsrA act)
COc1ccc(-c2cc(C(F)(F)F)nc(SCC(=O)NCc3cnn(C)c3C)n2)cc1OC	HGIII-sPLA2 inh 24 | hGIII sPLA2 conf inactive | BODIPY interf inactive
CCC(=O)Nc1c(C(=O)N2CCN(c3ccccn3)CC2)cnn1-c1ccc(C)cc1	HGIII-sPLA2 inh 22.3 | hGIII sPLA2 conf inactive | BODIPY interf inactive
CC1(C(=O)NCc2cccc3ccccc23)CCN1Cc1cccc2c1OCO2 (stereo not drawn)	none
O=S(=O)(c1ccc(NC(=S)NN=Cc2ccccc2O)cc1)N1CCCCC1	HGIII-sPLA2 inh 26 | hGIII sPLA2 conf 33 | BODIPY interf 9.8
CC1CN(C(=O)C2CC2)C(C)CN1C(=O)C1CC1 (stereo not drawn)	HGIII-sPLA2 inh 25.0 | hGIII sPLA2 conf inactive | BODIPY interf inactive
CCOC(=O)C(=NC(C)CC)NNc1cccc(C(F)(F)F)c1 (stereo not drawn)	HGIII-sPLA2 inh 24 | hGIII sPLA2 conf 35 | BODIPY interf inactive | 535nm interf DR inactive
COc1ccc2c(c1)c[n+](C)c1c3cc(OC)c(OC)cc3ccc21	HGIII-sPLA2 inh 27 | hGIII sPLA2 conf 36 | BODIPY interf inactive | 535nm interf DR inactive
